Source: PubChem BioAssay (several laboratories)
SENP8 block-1: inhibitors of human SENP8 protease. recombinant SENP8, Nedd8 substrate fluorescence. inhibition, % at 20 µM. Q96LD8. 360,000 tested, 0.64% active. AID 602440; in the data active means inhibition mostly above about 40%, no sharp cut-off; inactive means mostly below about 27%
Target sequence (Q96LD8 whole entry, looked up): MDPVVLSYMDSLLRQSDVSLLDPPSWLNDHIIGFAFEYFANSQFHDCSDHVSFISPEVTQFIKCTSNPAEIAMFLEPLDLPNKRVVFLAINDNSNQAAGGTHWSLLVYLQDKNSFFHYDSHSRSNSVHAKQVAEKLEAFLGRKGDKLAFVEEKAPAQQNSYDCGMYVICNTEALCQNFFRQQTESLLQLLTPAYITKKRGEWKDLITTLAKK
SENP1 FRET inh: blocks the human SENP1 SUMO protease catalytic domain. inhibition, % at 10 µM. Q9P0U3. 360,000 tested, 0.21% active. recombinant SENP1 catalytic domain, CyPet-SUMO1-YPet FRET cleavage;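 active means inhibition at least 30% at 10 µM, raw YFP signal under a set limit, fluorescence ratio 0.5 to 1.5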;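 further: 0% = enzyme with DMSO and 100% = no enzyme wells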
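Controls: no-enzyme wells low, DMSO-plus-enzyme wells high control. Test system: human recombinant His6-tagged SENP1 catalytic domain enzyme. Reagent: SFCypet-SUMO1-SFYpet FRET protein substrate, 25 nM final. Doses: one dose per compound, 10 µM, 0.5% DMSO. Detection: FRET, CFP and YFP emission. Timing: 50 min reaction at room temperature.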
SENP6 block: inhibitors of human SENP6 protease; inhibition, % at 10 µM; AID 2599; 330,000 tested, 1.8% active; Recombinant SENP6 catalytic domain, aminoluciferin luminescence;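 active means inhibition above about 50% at the single tested dose, limit read from the data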;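 further: plate controls were DMSO wells with enzyme for no effect and DMSO wells lacking enzyme for full effect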
SENP8 block-2: SENP8 protease inhibition | 330,000 tested, 1.2% active | Q96LD8 | purified SENP8, Z-RLRGG-aminoluciferin cleavage, luminescence | inhibition, % at 10 µM; in the data active means inhibition above about 50%
Platelet DG rel: platelet dense granule release activity; human platelet-rich plasma, SFLLRN dense granule ATP release, luminescence; inhibition, %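 (compounds screened at 7.5 µM in platelet-rich plasma)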; 300,000 tested, 0.22% active; AID 1663;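 active means mean replicate score, as percent of positive control, at or above 50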
SENP7 block: SENP7 protease inhibition; Q9BQF6; recombinant SENP7, Z-RLRGG-aminoluciferin luminescence, 40 min; inhibition, % at 5 µM; 330,000 tested, 1.5% active;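 active means inhibition above about 50% at the single test dose, limit read from the data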;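 further: plate controls were DMSO with enzyme for no effect and no enzyme buffer wells for full effect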
Target sequence (Q9BQF6 706-1050 limits assumed): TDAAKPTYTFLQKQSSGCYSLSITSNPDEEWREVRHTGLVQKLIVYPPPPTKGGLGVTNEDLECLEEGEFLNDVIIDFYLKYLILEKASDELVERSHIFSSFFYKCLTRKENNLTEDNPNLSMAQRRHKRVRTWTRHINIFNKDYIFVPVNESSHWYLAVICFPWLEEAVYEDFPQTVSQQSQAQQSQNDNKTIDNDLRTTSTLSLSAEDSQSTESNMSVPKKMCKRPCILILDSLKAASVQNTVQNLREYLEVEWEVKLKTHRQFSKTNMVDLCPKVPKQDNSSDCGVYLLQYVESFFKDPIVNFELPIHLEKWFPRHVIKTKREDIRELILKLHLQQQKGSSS
SENP8 conf-1: human SENP8 inhibition, confirmed; shares compounds with SENP7 block; Recombinant SENP8, Z-RLRGG-aminoluciferin luminescence, 60 min; AID 488912; inhibition, % at 12.5 µM; 6,200 tested, 40% active;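 active means mean inhibition across replicates above about 50%, limit read from the data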
SENP6 conf: human SENP6 inhibition, confirmed. inhibition, % at 12.5 µM. 6,200 tested, 58% active. shares compounds with SENP7 block. recombinant SENP6, Z-RLRGG-aminoluciferin luminescence
SENP7 confirm: confirmation of human SENP7 protease inhibitors. shares compounds with SENP7 block. recombinant SENP7, Z-RLRGG-aminoluciferin luminescence, 40 min. inhibition, % at 12.5 µM. 6,200 tested, 69% active. AID 488917
Casp3 select: selectivity test for SENP inhibitors: human caspase-3 inhibition. shares compounds with SENP7 block. purified caspase-3, Z-DEVD-aminoluciferin luminescence, 60 min. inhibition, % at 12.5 µM. 6,200 tested, 60% active;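 active means mean inhibition above about 50%, limit read from the data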;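 further: plate controls were enzyme with DMSO for no effect and wells without caspase-3 for full effect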
SENP luc ctr: interferes with luciferase luminescence in SENP counter-screen. shares compounds with SENP7 block. Pre-incubated SENP8/Z-RLRGG-aminoluciferin, luciferase luminescence interference. inhibition, % at 12.5 µM. 6,200 tested, 39% active;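 active means mean inhibition above about 50% when retested at one dose, limit read from the data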;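 further: plate controls were DMSO wells with completed reaction for no effect and substrate without enzyme for full effect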
SENP8 conf-2: confirmation of human SENP8 protease inhibitors; inhibition, % at 25 µM; 1,400 tested, 15% active; shares compounds with SENP8 block-1; purified SENP8, Nedd8-AMC/pro-Nedd8 cleavage fluorescence, 30 min; in the data active means inhibition mostly above about 39%, no sharp cut-off; inactive means mostly below about 34%
* hit, by the source's call; i = inactive; · = no result given. A selection: hits, their analogues and other compounds. The true share with any hit is near 2.6%.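 How the source made its calls, unless noted: active means mean inhibition above about 50% in the one-dose retest (limit read from the data); inactive means the rest.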

SMILES	SENP8 block-1	SENP1 FRET inh	SENP6 block	SENP8 block-2	Platelet DG rel	SENP7 block	SENP8 conf-1	SENP6 conf	SENP7 confirm	Casp3 select	SENP luc ctr	SENP8 conf-2
O=[N+]([O-])c1ccc(N2CCNCC2)cc1N1CCCCCC1	48*	2	-11	-4	-4	-1	·	·	·	·	·	13
Cc1cccc(N2CCC3(CC2)C(=O)NC(=O)NC3=O)c1	8	-1	·	·	·	·	·	·	·	·	·	·
CCCCn1c(NS(=O)(=O)c2ccc(C)cc2)c(C(=O)OCC)c2nc3ccccc3nc21	-288	-25	93*	62*	12	8	20	32	4	-5	-15	·
COc1ccc(Cn2c(N)c(C(=O)NCc3ccco3)c3nc4ccccc4nc32)cc1	-415	-25	58*	25	-1	28	-4	-6	-4	-1	-6	·
COC(=O)C(O)(c1c[nH]c2ccccc12)C(F)(F)F (stereo not drawn)	18	4	-11	-1	-3	7	·	·	·	·	·	·
CCCCCCn1c(N)c(C(=O)NCCN2CCOCC2)c2nc3ccccc3nc21	-432	-25	36	7	1	22	·	·	·	·	·	·
Nc1ccccc1C(=O)OCCc1ccccc1	-387	0	76*	73*	·	75*	69*	75*	92*	60*	67*	·
O=C(c1ccc2nc(-c3ccco3)c(-c3ccco3)nc2c1)N1CCC2(CC1)OCCO2	-171	-38	82*	24	·	25	14	18	0	0	-3	·
Cc1cccc(C)c1N1CCN(c2c(C)cccc2C)CC1	4	0	1	-1	-8	-8	·	·	·	·	·	·
O=[N+]([O-])c1ccc(NC2CCN(Cc3ccccc3)CC2)c2ccncc12	40*	-87	66*	29	-6	39	3	2	12	10	3	18
FC(F)=C(F)CCSc1ncn[nH]1	3	0	-5	1	2	3	·	·	·	·	·	·
CC(=O)O[C@@]12CO[C@@H]1C[C@H](O)[C@@]1(C)C(=O)[C@H](O)C3=C(C)[C@@H](O)C[C@@](O)([C@@H](OC(=O)c4ccccc4)C12)C3(C)C (stereo partly drawn)	58*	0	3	2	-2	-2	·	·	·	·	·	20
CC1CN(c2ccc([N+](=O)[O-])cc2Cl)CCN1 (stereo not drawn)	32*	3	10	-6	-1	2	·	·	·	·	·	14
Oc1c(Cl)c(Cl)c(Cl)c(Cl)c1Cl	0	2	-16	-8	-2	-11	·	·	·	·	·	·
O=[N+]([O-])c1ccc(N2CCCC2)c2ccncc12	53*	-7	60*	18	-44	47	7	10	14	9	6	20
COc1ccc(CN2CCNCC2)cc1	10	-1	-6	-6	-2	-8	·	·	·	·	·	·
COc1ccc2c(c1)CC1(CN2C)C(=O)NC(=O)N(CCc2ccccc2)C1=O (stereo not drawn)	10	-56	-11	-6	-2	8	·	·	·	·	·	·
CCOC(=O)Cn1cc([N+](=O)[O-])nc1[N+](=O)[O-]	56*	1	-1	10	-3	15	·	·	·	·	·	24
Cc1cc(N=Nc2ccccc2C)ccc1N	55*	2	90*	76*	14	86*	81*	82*	96*	49	86*	·
CCCCCn1c(N)c(C(=O)NCCN2CCOCC2)c2nc3ccccc3nc21	-490	-19	11	9	5	3	·	·	·	·	·	·
C=CCc1ccc(OC)cc1	50*	2	-3	-10	·	2	·	·	·	·	·	-5
O=[N+]([O-])c1ccc(N2CCNCC2)c2ncccc12	·	·	·	·	2	·	·	·	·	·	·	·
Cc1ccc(S(=O)(=O)N(c2cc(Cl)c(O)c(Cl)c2)P(=O)(OC(C)C)OC(C)C)cc1	-2	-2	-12	-7	-1	-2	·	·	·	·	·	·
O=C(O)C1CN2CCC1CC2 (stereo not drawn)	5	3	-4	4	2	5	·	·	·	·	·	·
CN(C)C(=O)Oc1cccc(-c2cn3cc(Cl)ccc3n2)c1	-185	1	-11	-1	-17	4	·	·	·	·	·	·
SMILES	SENP8 block-1	SENP1 FRET inh	SENP6 block	SENP8 block-2	Platelet DG rel	SENP7 block	SENP8 conf-1	SENP6 conf	SENP7 confirm	Casp3 select	SENP luc ctr	SENP8 conf-2
CCOc1ccc(NC(=O)CCNC(=O)N2C[C@H]3C[C@@H](C2)c2cccc(=O)n2C3)cc1	30	-1	-16	-6	-1	11	·	·	·	·	·	·
CC(C)[C@H](NC(=O)N1C[C@H]2C[C@@H](C1)c1cccc(=O)n1C2)C(=O)Nc1ccccc1F	47*	1	-8	-1	0	-3	·	·	·	·	·	13
CCCC(=O)NC(Oc1ccccc1Cl)C(Cl)(Cl)Cl (stereo not drawn)	12	3	-6	-6	-7	4	·	·	·	·	·	·
Nc1c(C(=O)NCCCc2ccccc2)c2nc3ccccc3nc2n1Cc1cccs1	-285	-19	60*	46	0	35	-18	11	0	-5	-6	·
COc1ccc(C(=O)O)cc1OC	45*	4	·	·	·	·	·	·	·	·	·	14
CCCCn1c(N)c(C(=O)OCCOC)c2nc3ccccc3nc21	-454	-45	5	3	-15	4	·	·	·	·	·	·
Cc1nc(Cl)sc1C(=O)Nc1ccc2ccccc2c1	9	0	55*	20	-1	29	36	32	75*	34	32	·
COc1cc2c(c(OC)c1OC)-c1ccc(O)c(=O)cc1[C@@H](N)CC2	53*	-2	-8	0	·	7	·	·	·	·	·	-12
COC(=O)C1=C(c2ccc(F)cc2F)C[C@@H]2CC[C@H]1N2C(=O)N1CCC(O)CC1	12	4	-16	-9	·	-4	·	·	·	·	·	·
CCC1CN1P(=O)(Oc1ccc(Cl)cc1)N1CC1CC (stereo not drawn)	0	0	·	·	·	·	·	·	·	·	·	·
Cc1ccc2c(c1N)C(=O)c1ccccc1C2=O	29	53*	65*	63*	·	62*	19	22	50*	25	18	·
